Measurements from ChEMBL document CHEMBL5154715, “Phenolic Lipids Derived from Cashew Nut Shell Liquid to Treat Metabolic Diseases” (J Med Chem, 2022).
Active and inactive are the calls of the source. The calls are words filed in the database; no cut-off is given here.

Columns and labels:
Danio rerio [1] = assay: In vivo agonist activity at human GFP-tagged PPARalpha in transgenic zebrafish assessed as increase in GFP expression in brain at 1.5 uM measured after 14 hrs by microscopy
Danio rerio [2] = assay: In vivo agonist activity at human GFP-tagged PPARalpha in transgenic zebrafish assessed as increase in GFP expression in heart at 1.5 uM measured after 14 hrs by microscopy
[3] = Apparent oral clearance in C57BL/6 mouse at 100 mg/kg, po measured upto 24 hrs by LC-MS/MS analysis; format: ADME, organism-based; details: in vivo
Summary of the method: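 Single oral dose given in peanut butter pellets to WT male C57Bl/6 mice acclimated 7 days to drug-free pellets; n = 4 per time point. Saphenous blood at 0.25–2 h, terminal collection at 4–38 h. Plasma extracted with methanol containing internal standard, LC-MS/MS with negative-ion ESI MRM. Parameters reported as mean ± SEM; Frel is oral vs IP.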

[4] = AUC (0 to infinity) in C57BL/6 mouse at 40 mg/kg, ip measured upto 24 hrs by LC-MS/MS analysis; format: ADME, organism-based; set-up: time < 24 hrs, dose 40 mg/kg, route ip; details: in vivo
Summary of the method: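 Single IP dose in 5% DMSO/5% Tween-80/90% saline to WT male C57Bl/6 mice, 7–10 months old; n = 4 per time point. Saphenous sampling at 0.08–0.5 h, then terminal trunk blood at 1–6 h. Plasma extracted with methanol plus internal standard and analyzed by LC-MS/MS; mean ± SEM.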

[5] = Elimination rate constant in C57BL/6 mouse at 100 mg/kg, po […] by LC-MS/MS analysis; format: ADME, organism-based; details: in vivo
[6] = Relative bioavailability in C57BL/6 mouse at 100 mg/kg […] by LC-MS/MS analysis; format: ADME, organism-based; details: in vivo

Compound	Activity (Danio rerio [1])	Activity (Danio rerio [2])	CL/F [3] [mL/min/kg]	AUC(0-inf) [4] [µg·h/mL]	k el [5] [s⁻¹]	bioavailability [6] [%]
CCCCCCCCCCCCCCCc1cccc(OC(C)=O)c1C(=O)O	Active	Active				
CCCCCCCCCCCCCCCc1cccc(OC(C)(C)C(=O)O)c1			2.3	748	8.28e-05	38
